Data on 1 molecule can be found in ChEMBL document CHEMBL4334552, “Discovery of BMS-986260, a Potent, Selective, and Orally Bioavailable TGFβR1 Inhibitor as an Immuno-oncology Agent” (ACS Med Chem Lett, 2020).

What is called Tmax is the time from dosing to the highest level. For orientation: half-life means how long it takes for the measured level to halve. What is called fraction unbound is free concentration divided by total concentration. For orientation: IC50 means the concentration that gives 50% inhibition. As a reminder, the AUC is concentration integrated over time. Low values mean less exposure, high ones more exposure. For orientation: clearance means the rate of elimination divided by the concentration. Low values mean inefficient removal, high ones efficient removal.

Data set [1] can be described thus: Tmax in Balb/C mouse at 10 mg/kg, po. The data set is classed as ADME, organism-based. The settings on record: in vivo. In short, it runs like this: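 Male Balb/C mice (n = 3) dosed iv at 5 mg/kg and po at 10 mg/kg. Vehicle was 70% 25 mM acetate buffer pH 4.0, 5% ethanol and 25% PEG 400.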
Data set [2] is described as follows: Half life in dog liver microsomes in presence of NADPH. It is filed as ADME, Canis lupus familiaris, Microsome. In general terms: Liver microsomes are vesicles of endoplasmic reticulum, rich in cytochrome P450 enzymes.
Data set [3] in a line: Protein binding in rat serum assessed as unbound fraction. The data set is classed as ADME, cell-free.
Data set [4] has as its target T1, TGF-beta receptor type-1 (Homo sapiens, UniProt P36897).
T1 sequence (P36897 whole entry): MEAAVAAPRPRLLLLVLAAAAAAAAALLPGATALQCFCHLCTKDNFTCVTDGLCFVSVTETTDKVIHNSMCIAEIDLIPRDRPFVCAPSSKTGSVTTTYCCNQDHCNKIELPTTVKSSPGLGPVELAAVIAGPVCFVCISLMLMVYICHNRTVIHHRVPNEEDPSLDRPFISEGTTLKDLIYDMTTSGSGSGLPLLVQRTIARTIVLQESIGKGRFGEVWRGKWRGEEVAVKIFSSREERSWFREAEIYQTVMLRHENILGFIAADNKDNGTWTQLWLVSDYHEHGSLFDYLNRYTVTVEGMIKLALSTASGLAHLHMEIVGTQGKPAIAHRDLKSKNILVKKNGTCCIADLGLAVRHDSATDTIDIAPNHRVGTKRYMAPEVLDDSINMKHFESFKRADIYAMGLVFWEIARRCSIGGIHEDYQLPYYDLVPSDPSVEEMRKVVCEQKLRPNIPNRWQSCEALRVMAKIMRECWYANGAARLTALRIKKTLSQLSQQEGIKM
The data set is described as follows: Inhibition of TGFbetaR1 in TGFbeta-stimulated human T cells assessed as reduction in SMAD3 phosphorylation preincubated for 1 hr followed by TGFbeta-stimulation for 90 mins by Alphalisa assay. (In Alpha technology, singlet oxygen from a donor bead excites a nearby acceptor bead.)

Data set [5] is described as follows: Half life in dog liver microsomes in presence of UGT/UDPGA. The data set is classed as ADME, Canis lupus familiaris, Microsome.
The nature of data set [6]: Half life in human liver microsomes in presence of UGT/UDPGA. The data set is classed as ADME, Microsome.
The nature of data set [7]: Half life in dog hepatocytes. The data set is classed as ADME, cell-based, Canis lupus familiaris, Hepatocyte.
Data set [8] can be described thus: Total AUC in Sprague Dawley rat at 10 mg/kg, po. Further details: dose 10 mg/kg, route oral, time AUCmax. It is filed as ADME, organism-based. The settings on record: in vivo. In short, it runs like this:
(§1)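 Male Sprague–Dawley rats (n = 3) received a PEG400 solution iv at 5 mg/kg and po at 10 mg/kg.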

A short description of data set [9]: Tmax in Sprague Dawley rat at 10 mg/kg, po. Conditions: in vivo. The data set is classed as ADME, organism-based. In short, it runs like this: as §1
The nature of data set [10]: Half life in Sprague Dawley rat at 5 mg/kg, iv. Conditions: in vivo. It is filed as ADME, organism-based. Summed up: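 Male Sprague–Dawley rats (n = 3) dosed iv at 5 mg/kg as a PEG400 solution, alongside a 10 mg/kg oral arm. Half-life was derived from the iv profile.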
Data set [11] can be described thus: Total AUC in Beagle dog at 5 mg/kg, po. It is filed as ADME, organism-based, Canis lupus familiaris. Further details: dose 5 mg/kg, route oral, time AUCmax. The settings on record: in vivo. In short, it runs like this: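 Male Beagle dogs (n = 2) were pretreated with pentagastrin and dosed iv at 1 mg/kg and po at 5 mg/kg. The oral vehicle was 5% ethanol, 45% PEG400 and 50% 25 mM acetate buffer pH 4.0. The iv vehicle was 5:45:50 EtOH/PEG400/saline at 1 mL/kg.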

Data set [12] is described as follows: Half life in Beagle dog at 1 mg/kg, iv. The data set is classed as ADME, organism-based, Canis lupus familiaris. The settings on record: in vivo. Summed up:
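Male Beagle dogs (n = 2) pretreated with pentagastrin were given 1 mg/kg iv in 5:45:50 EtOH/PEG400/saline at 1 mL/kg. A 5 mg/kg oral arm used 5% ethanol, 45% PEG400, 50% 25 mM acetate buffer pH 4.0. Half-life was from the iv arm.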

Data set [13] can be described thus: Clearance in Beagle dog at 1 mg/kg, iv. The data set is classed as ADME, organism-based, Canis lupus familiaris. The settings on record: in vivo. In short, it runs like this:
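Male Beagle dogs, n = 2, pretreated with pentagastrin. The po dose of 5 mg/kg was in 5% ethanol, 45% PEG400 and 50% 25 mM acetate buffer pH 4.0. The iv dose of 1 mg/kg was in 5:45:50 EtOH/PEG400/saline at 1 mL/kg.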

In the next data set the test system is MC-38. The data set is described as follows: Induction of long-term antitumor memory response in compound-mediated tumor cured C57Bl/6 mouse allografted with mouse MC38 cells assessed as reduction in tumor growth following rechallenge with newly implanted mouse MC38 cells treated at 3.75 to 15 mg/kg, po qd for 28 days and cotreated with anti-PD1 at 10 mg/kg, ip every 4 days for 3 doses prior to MC38 cells rechallenge by digital caliper analysis. It is filed as functional, organism-based. Summed up:
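Mice cured by oral dosing plus anti-PD-1 (10 mg/kg IP, every 4 days, three doses) were re-implanted with MC38 or LL2 cells. Tumor growth was compared with naive mice.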

The target of the next data set is T2, Cytochrome P450 2C8 (Homo sapiens, UniProt P10632).
T2 sequence (P10632 whole entry): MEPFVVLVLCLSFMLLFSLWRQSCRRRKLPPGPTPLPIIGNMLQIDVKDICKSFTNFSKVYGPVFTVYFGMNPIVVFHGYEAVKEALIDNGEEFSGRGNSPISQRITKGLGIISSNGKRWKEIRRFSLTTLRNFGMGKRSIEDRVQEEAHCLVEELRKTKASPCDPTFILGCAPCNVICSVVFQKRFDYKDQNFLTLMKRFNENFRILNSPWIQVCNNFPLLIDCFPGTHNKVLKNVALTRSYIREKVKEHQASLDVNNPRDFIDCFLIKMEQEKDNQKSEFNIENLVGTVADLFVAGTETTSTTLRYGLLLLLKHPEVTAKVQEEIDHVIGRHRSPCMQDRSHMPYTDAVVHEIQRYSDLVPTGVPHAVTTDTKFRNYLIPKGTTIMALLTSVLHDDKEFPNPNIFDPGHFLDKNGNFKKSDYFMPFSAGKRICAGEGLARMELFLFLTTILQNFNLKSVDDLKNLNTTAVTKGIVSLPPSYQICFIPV
Description: Induction of recombinant CYP2C8 (unknown origin) up to 24 microM. It is filed as ADME. Conditions: recombinant enzyme.

The target in data set [14] is T3, TGF-beta receptor type-1 (Mus musculus, UniProt Q64729).
T3 sequence (Q64729 whole entry): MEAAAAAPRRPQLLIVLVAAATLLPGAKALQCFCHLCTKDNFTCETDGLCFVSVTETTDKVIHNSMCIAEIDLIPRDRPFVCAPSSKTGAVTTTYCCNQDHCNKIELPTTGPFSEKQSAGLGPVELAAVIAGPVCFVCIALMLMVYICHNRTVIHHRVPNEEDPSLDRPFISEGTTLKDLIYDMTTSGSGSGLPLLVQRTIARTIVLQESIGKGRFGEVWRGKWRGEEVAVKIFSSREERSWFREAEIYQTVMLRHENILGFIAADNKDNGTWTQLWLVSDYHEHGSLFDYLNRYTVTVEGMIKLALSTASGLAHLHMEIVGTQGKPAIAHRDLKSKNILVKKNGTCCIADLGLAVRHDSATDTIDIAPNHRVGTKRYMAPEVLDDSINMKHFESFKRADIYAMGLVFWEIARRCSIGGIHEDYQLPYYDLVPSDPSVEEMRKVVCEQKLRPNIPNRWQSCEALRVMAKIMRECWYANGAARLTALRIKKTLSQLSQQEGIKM
Description: Inhibition of TGFBR1 in mouse biochemical assay assessed as apparent inhibition constant. The settings on record: read-out: Ki(app).

Molecules are shown by their SMILES. Active and inactive are the calls of the source. No cut-off for these calls is given here.

On to `N#Cc1cnc2ccc(-c3c(-c4ccc(F)c(Cl)c4)ncn3CCO)nn12`, for which the figures for the time of peak concentration (Tmax) in data set [1] and in data set [9] were 0.3 h and 1.1 h, respectively. Also, the half-life in data set [2] was 0.617 h; in [5], 1.53 h; in [6] it was above 2 h; in data set [7], 1.03 h; in [10], 5.7 h; in [12], 5 h. For the same molecule, the unbound share (fraction unbound) in data set [3] is 0.1. In addition, the 50% inhibitory concentration (IC50) at TGF-beta receptor type-1 [4] was determined as 150 nM. The figures for the AUC in data set [8] and in data set [11] were 90.8 µM·h and 35 µM·h, respectively. Besides, the clearance in data set [13] amounted to 6.4 mL/min/kg. Also, the outcome with MC-38 was Active. Also, the Activity entry at Cytochrome P450 2C8 is “Not Active”. In addition, at TGF-beta receptor type-1 [14], the Ki is 1.4 nM.
